Results on 23 compounds are retold here after ChEMBL document CHEMBL4041534, “Treatment of Sepsis Pathogenesis with High Mobility Group Box Protein 1-Regulating Anti-inflammatory Agents” (J Med Chem, 2017).

Data set [1] deals with T1, High mobility group protein B1 (Mus musculus) (UniProt P63158).
T1 sequence (whole entry): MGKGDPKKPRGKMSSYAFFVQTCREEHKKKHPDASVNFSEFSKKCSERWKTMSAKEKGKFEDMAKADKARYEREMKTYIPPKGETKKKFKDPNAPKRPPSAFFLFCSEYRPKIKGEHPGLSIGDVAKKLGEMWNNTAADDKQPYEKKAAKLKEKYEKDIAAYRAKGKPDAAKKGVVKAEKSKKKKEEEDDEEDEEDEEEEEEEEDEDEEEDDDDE
Put plainly: Inhibition of HMGB1 translocation from nucleus to cytosol in LPS-stimulated mouse RAW264.7 cells assessed as inhibition of NO release at 10 uM measured after 24 hrs by Griess assay relative to control. The method in brief:
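Raw264.7 cells, seeded 1 day earlier, were moved to serum-free DMEM and exposed to 100 ng/mL LPS with 10 μM compound for 24 h. Supernatant NO was measured with Griess reagent (sulfanilamide/N-(1-naphthyl)ethylenediamine/phosphoric acid) at room temperature, absorbance 548 nm. Inhibition was set against LPS+DMSO wells, blank-corrected, with four control wells. At least three independent experiments.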

Data set [2] is described as follows: Cytotoxicity against mouse RAW264.7 cells assessed as cell viability at 10 uM in presence of LPS measured after 24 hrs by WST assay relative to control. The format is cell-based. The settings on record: read-out: Activity. The method in brief: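 Raw264.7 cells, seeded 1 day earlier, were washed into serum-free DMEM and given 100 ng/mL LPS plus compound (10 μM) for 24 h. After the supernatant was removed, wells were refilled with 10% FBS DMEM and WST reagent was added for 20 min at 37 °C. Absorbance was read at 450 nm, and viability is relative to vehicle. At least three independent experiments.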

Data set [3] deals with T1, High mobility group protein B1 (Mus musculus). Put plainly: Inhibition of HMGB1 translocation from nucleus to cytosol in LPS-stimulated mouse RAW264.7 cells assessed as inhibition of TNF-alpha production at 10 uM measured after 4 hrs by ELISA relative to control. The method in brief:
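Raw264.7 cells in serum-free DMEM were treated with 100 ng/mL LPS and 10 μM compound (final). After 4 h, medium was diluted in 1% BSA/PBS and secreted TNF-α was quantified by ELISA against a standard curve of TNF-α protein. Inhibition is relative to control. At least three independent experiments.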

A further data set deals with RAW264.7. Briefly: Cytotoxicity against mouse RAW264.7 cells assessed as reduction in cell viability at >10 uM in presence of LPS measured after 24 hrs by WST assay. It counts as cell-based. The settings on record: raw264.7, 24 h.
The target of data set [4] is T1, High mobility group protein B1 (Mus musculus). Briefly: Inhibition of HMGB1 nuclear translocation in LPS-stimulated mouse RAW264.7 cells assessed as inhibition of IL-6 production at 10 uM pretreated for 1 hr followed by LPS-induction by Western blot analysis. The method in brief: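 Raw264.7 cells were pretreated with 10 μM compound for 1 h, then given 100 ng/mL LPS. IL-6 released into the culture medium was detected by Western blot with ECL chemiluminescence, DMSO as control. At least three independent experiments.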

Data set [5] shares this target. Put plainly: Inhibition of HMGB1 nuclear translocation in LPS-stimulated mouse RAW264.7 cells at 20 uM pretreated for 1 hr followed by LPS-induction measured after 2 hrs by Hoechst 33342/TRITC staining based immunofluorescence microscopic method. The method in brief: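 Raw264.7 cells on chambered coverglass were pretreated with 20 μM compound for 1 h, then given 500 ng/mL LPS for 2 h. Cells were fixed in 4% paraformaldehyde, permeabilized with methanol at −20 °C, blocked with 2% BSA, and stained with anti-HMGB1 plus TRITC secondary and Hoechst 33342. Imaged by deconvolution fluorescence microscopy. At least three independent experiments.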

Active and inactive are the calls of the source. The calls are words filed in the database; no cut-off is given here.

For `COc1ccc2c(c1)OC(C)(C)C1=CCn3c(=O)n(-c4ccccc4)c(=O)n3C12` (configuration not stated), in data set [1], the inhibition is 44%.

In the case of `COc1cccc(-n2c(=O)n3n(c2=O)C2C(=CC3)C(C)(C)Oc3cc(O)ccc32)c1` (configuration not stated), the inhibition is 96% in data set [1] and 38% in data set [3]. The viability at 24 h, 10 µM in data set [2] came to 118%.

As to `CC1(C)Oc2cc(O)ccc2C2C1=CCn1c(=O)n(-c3ccc(C(C)(C)C)cc3)c(=O)n12` (configuration not stated), the inhibition in data set [1] was found to be 99%. The viability at 24 h, 10 µM in data set [2] is 105%. Also, the Activity entry in the data set with RAW264.7 is given as “Toxic”.

Turning to `CC1(C)Oc2cc(O)ccc2C2C1=CCn1c(=O)n(-c3ccc(C(F)(F)F)cc3)c(=O)n12` (configuration not stated), in data set [1], the inhibition amounted to 85%. Besides, the viability at 24 h, 10 µM in data set [2] came to 106%. Besides, the Activity result with RAW264.7 was “Toxic”.

For the compound `CC1(C)Oc2cc(O)ccc2C2C1=CCn1c(=O)n(C3CCCCC3)c(=O)n12` (configuration not stated), the inhibition in data set [1] came out at 63%. Further, the viability at 24 h, 10 µM in data set [2] amounted to 117%.

As to `COc1ccc2c(c1)C1C(=CCn3c(=O)n(-c4ccccc4)c(=O)n31)C(C)(C)O2` (configuration not stated), the inhibition in data set [1] was determined as 55%.

Consider `CC1(C)Oc2ccccc2C2C1=CCn1c(=O)n(-c3ccccc3)c(=O)n12` (configuration not stated), for which the inhibition in data set [1] came to 83%.

With `CC1(C)Oc2cc(O)ccc2C2C1=CCn1c(=O)n(-c3ccc(F)cc3)c(=O)n12` (configuration not stated), the inhibition in data set [1] amounted to 87%; in data set [3], 44%. Also, the viability at 24 h, 10 µM in data set [2] was 109%.

As for `CC(=O)N1CCC2(CC1)Oc1cc(O)ccc1C1C2=CCn2c(=O)n(-c3ccccc3)c(=O)n21` (configuration not stated), the inhibition in data set [1] worked out at 36%.

`CC1(C)Oc2cc(O)ccc2C2C1C=Cn1c(=O)n(-c3ccccc3)c(=O)n12` (configuration not stated): the inhibition entry in data set [1] is “inactive”.

With `CC1(C)Oc2cc(F)ccc2C2C1=CCn1c(=O)n(-c3ccccc3)c(=O)n12` (configuration not stated), the inhibition in data set [1] worked out at 79%.

Consider `CCCCc1ccc(-n2c(=O)n3n(c2=O)C2C(=CC3)C(C)(C)Oc3cc(O)ccc32)cc1` (configuration not stated), for which the inhibition in data set [1] was determined as 99%. Besides, in data set [2], the viability at 24 h, 10 µM was found to be 50%. The Activity entry in the data set on RAW264.7 is recorded as “Toxic”.

Consider `COc1ccccc1-n1c(=O)n2n(c1=O)C1C(=CC2)C(C)(C)Oc2cc(O)ccc21` (configuration not stated), for which the inhibition in data set [1] worked out at 66%. The viability at 24 h, 10 µM in data set [2] turned out to be 115%.

Regarding `CC1(C)Oc2cc(O)ccc2C2C1=CCn1c(=O)n(-c3ccccc3I)c(=O)n12` (configuration not stated), in data set [1], the inhibition came to 48%. The viability at 24 h, 10 µM in data set [2] was found to be 109%.

`CC1(C)Oc2cc(O)ccc2C2C1=CCn1c(=O)n(-c3ccc4c(c3)OCO4)c(=O)n12` (configuration not stated): the inhibition in data set [1] worked out at 92%; in data set [3] it was 46%. Also, the viability at 24 h, 10 µM in data set [2] stood at 121%. Besides, the inhibition result in data set [4] and in data set [5] was “Active” each time.

Turning to `CCCN1CCC2(CC1)Oc1cc(O)ccc1C1C2=CCn2c(=O)n(-c3ccccc3)c(=O)n21` (configuration not stated), in data set [1], the inhibition was 47%.

As for `CC1(C)Oc2cc(O)ccc2C2C1CCn1c(=O)n(-c3ccccc3)c(=O)n12` (configuration not stated), the inhibition result in data set [1] is “inactive”.

Take `COc1cc2c(cc1OC)C1C(=CCn3c(=O)n(-c4ccccc4)c(=O)n31)C(C)(C)O2` (configuration not stated): the inhibition in data set [1] was found to be 44%.

Turning to `CNc1ccc2c(c1)OC(C)(C)C1=CCn3c(=O)n(-c4ccccc4)c(=O)n3C12` (configuration not stated), the inhibition in data set [1] is 52%.

Consider `COc1ccc2c(c1O)OC(C)(C)C1=CCn3c(=O)n(-c4ccccc4)c(=O)n3C12` (configuration not stated), for which, in data set [1], the inhibition worked out at 26%.

On to `COc1ccc(-n2c(=O)n3n(c2=O)C2C(=CC3)C(C)(C)Oc3cc(O)ccc32)cc1` (configuration not stated), for which the inhibition in data set [1] is 89%; in data set [3], 44%. Also, in data set [2], the viability at 24 h, 10 µM turned out to be 127%.

With `Cc1ccc(-n2c(=O)n3n(c2=O)C2C(=CC3)C(C)(C)Oc3cc(O)ccc32)cc1` (configuration not stated), the inhibition in data set [1] is 94%; in data set [3], 45%. Besides, the viability at 24 h, 10 µM in data set [2] worked out at 130%. For the same compound, the inhibition entry in data set [4] and in data set [5] was “Active” throughout.

`CC1(C)Oc2cc(O)ccc2C2C1=CCn1c(=O)n(Cc3ccccc3)c(=O)n12` (configuration not stated): in data set [1], the inhibition was found to be 70%. Further, the viability at 24 h, 10 µM in data set [2] is 106%.

By inhibition is commonly meant how much of the control response was suppressed.
